Assay outcomes deposited in PubChem BioAssay by several laboratories.
MBD2 DNA inh – inhibitors of MBD2 binding to methylated DNA, primary screen, biochemical, TR-FRET, DNA-binding domain, human; MBD2 binding to methylated oligonucleotide; inhibition, % at 4.4 µM; 0.31% of 370,000 active; AID 686964, 2013; in the data active means inhibition above about 13%
SUMO1-SIM PPI – modulators of SUMO1 protein-protein interactions, primary screen, biochemical, uHTS; Small ubiquitin-related modifier 1 (Homo sapiens), P63165; SUMO1 binding to a labelled peptide, TR-FRET, 1 h; inhibition, % at 20 µM; 0.33% of 360,000 active; AID 602429, 2012
DSG3 Ab inh – inhibitors of pemphigus antibody binding to DSG3, primary screen, biochemical, bead-based, flow cytometry, scFv-GFP; Desmoglein-3 (Homo sapiens), P32926; DSG3-coupled beads, scFv-anti-DSG3-GFP binding; hits give low values; binding (percent of control), % at 10 µM; 0.48% of 310,000 active;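 active means binding more than 3 SD below its plate's average and above zero; inconclusive means below that plate limit but binding exactly zero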;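 further: hits lower antibody fragment binding to DSG3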
Target sequence (P32926 whole entry, looked up, the tested form may be a part): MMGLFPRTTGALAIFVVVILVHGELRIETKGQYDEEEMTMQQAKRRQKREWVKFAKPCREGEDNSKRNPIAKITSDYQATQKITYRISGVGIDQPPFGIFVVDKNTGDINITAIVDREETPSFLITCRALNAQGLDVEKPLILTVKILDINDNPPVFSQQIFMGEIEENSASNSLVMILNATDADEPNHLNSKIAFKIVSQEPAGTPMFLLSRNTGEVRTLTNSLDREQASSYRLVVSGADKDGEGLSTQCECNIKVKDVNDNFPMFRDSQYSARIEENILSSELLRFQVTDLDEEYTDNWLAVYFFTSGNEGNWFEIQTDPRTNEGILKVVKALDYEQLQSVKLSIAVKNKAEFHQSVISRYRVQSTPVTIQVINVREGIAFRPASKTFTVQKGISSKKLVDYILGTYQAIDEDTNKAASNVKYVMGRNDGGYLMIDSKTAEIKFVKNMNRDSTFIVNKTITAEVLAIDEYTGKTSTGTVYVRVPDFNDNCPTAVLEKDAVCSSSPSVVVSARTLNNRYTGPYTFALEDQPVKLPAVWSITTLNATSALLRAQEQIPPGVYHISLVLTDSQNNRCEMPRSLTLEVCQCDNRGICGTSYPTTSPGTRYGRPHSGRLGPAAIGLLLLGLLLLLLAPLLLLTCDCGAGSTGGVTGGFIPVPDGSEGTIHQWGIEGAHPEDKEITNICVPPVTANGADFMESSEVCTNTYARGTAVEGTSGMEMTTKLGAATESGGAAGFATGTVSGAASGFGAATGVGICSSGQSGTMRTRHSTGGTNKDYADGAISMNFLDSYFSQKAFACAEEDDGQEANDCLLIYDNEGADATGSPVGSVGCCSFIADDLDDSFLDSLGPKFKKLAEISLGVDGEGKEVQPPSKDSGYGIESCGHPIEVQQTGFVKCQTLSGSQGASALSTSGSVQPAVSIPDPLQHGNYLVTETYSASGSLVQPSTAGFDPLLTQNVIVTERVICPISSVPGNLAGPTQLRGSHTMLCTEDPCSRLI
DNMT1 block – human DNMT1 methyltransferase inhibitors, primary screen, biochemical, molecular beacon, fluorescence, HinP1I cleavage, uHTS; DNA (cytosine-5)-methyltransferase 1 (Homo sapiens), P26358; inhibition (reported as % activation of signal), % at 10 µM; 0.83% of 360,000 active; in the data active means inhibition above about 50%
HCV NS3 hel inh – inhibitors of HCV NS3 helicase, primary screen, biochemical, Cy5 molecular beacon fluorescence; NS3 helicase DNA unwinding; inhibition, % at 10.9 µM; 0.56% of 290,000 active; AID 1800, 2009;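 active means inhibition above the mean of all tested compounds plus 3 SD, set per campaign, cut at about 35% in these data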
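System: HCV NS3 helicase fragment; control set: DMSO and thioflavine S; technique: Cy5 fluorescence at 0 and 60 min, beacon hairpin quenching; reagent: beacon DNA duplex substrate plus ATP; replicates: singlicate; schedule: 1 h reaction at 25 °C, ATP-initiated; medium: MOPS buffer pH 6.5 with MgCl2, DTT, Tween20, BSA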
UHRF1 MBD2 ctr – UHRF1 methylated DNA binding inhibitors, primary screen, counter-screen for MBD2 inhibitor project, biochemical, TR-FRET, human UHRF1, single concentration | E3 ubiquitin-protein ligase UHRF1 (Homo sapiens), Q96T88 | UHRF1 binding to methylated oligo | inhibition, % at 4.4 µM | 0.75% of 370,000 active | AID 687016, 2013; in the data active means inhibition above about 21%;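 further: UHRF1 SRA domain binding a hemimethylated CpG hairpin DNA probe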
NS3 hel confirm – HCV NS3 helicase inhibitors, retest, confirmation, biochemical, Cy5 molecular beacon fluorescence, triplicate. shares compounds with HCV NS3 hel inh. NS3 helicase DNA unwinding. inhibition, % at 10.9 µM. 31% of 1,600 active;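 active means inhibition above the mean of all tested compounds plus 3 SD, cutoff set per campaign, cut at about 36% in these data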
FID counter trip – compounds displacing fluorescent DNA intercalator, artefact control for HCV NS3 helicase inhibitor project, biochemical, FID fluorescence, triplicate; shares compounds with HCV NS3 hel inh; DNA fluorescent intercalator displacement; inhibition, % at 7.9 µM; 4% of 1,600 active; AID 1945, 2009;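 further: higher means more displacement of ethidium bromide from the DNA hairpin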
DNA FID DR – compounds displacing fluorescent intercalator from DNA, dose response, counter-screen for HCV NS3 helicase inhibitor project, biochemical, fluorescence | fluorescent intercalator displacement from DNA | AID 2172, 2009 | 120 tested, under 10 active | IC50, µM | shares compounds with HCV NS3 hel inh; call rule not given here
Hits are given with their value; . = inactive; ? = inconclusive; / = no result shown. Shown are actives, neighbours in structure and some others; about 2.5% of the full set was active somewhere. Unless noted, no stated cut-off is given here; in the data, active means inhibition above about 37%; inactive means the rest.

SMILES	MBD2 DNA inh	SUMO1-SIM PPI	DSG3 Ab inh	DNMT1 block	HCV NS3 hel inh	UHRF1 MBD2 ctr	NS3 hel confirm	FID counter trip	others
O=C(NCc1ccc2c(c1)OCO2)c1ccc2c(c1)S(=O)(=O)c1ccccc1C2=O	.	.	.	.	/	.	/	/
O=C1/C(=C\c2cc(Cl)c(O)c(Cl)c2)SC(=S)N1Cc1ccccc1	.	.	.	59.4	40.5	.	66.3	.
Cc1ccc(NC(=O)C2CC(=O)N(C(C)c3ccccc3)C2)cc1 (stereo not drawn)	.	.	?	.	/	.	/	/
COc1ccccc1NC(=O)CSc1ccc(-c2ccco2)nn1	.	.	.	.	.	.	/	/
CC(OC(=O)c1nc(Cl)ccc1Cl)C(=O)NC1CCCCC1C (stereo not drawn)	.	.	.	.	/	.	/	/
N#CC1=C(N)n2c(s/c(=C\c3cccs3)c2=O)=C(C#N)C1c1cccs1 (stereo not drawn)	.	.	.	.	.	.	/	/
O=C(NCc1ccc2c(c1)OCO2)C1CCC(CNS(=O)(=O)c2cccc3nsnc23)CC1 (stereo not drawn)	.	.	.	.	.	.	/	/
COc1ccc(Nc2nnc(-c3ccc(C(N)=O)cc3)c3ccccc23)cc1	.	.	.	.	.	.	/	/
CC/C(=N\Nc1ccnc2cc(Cl)ccc12)c1ccc(O)cc1	.	.	/	.	.	.	/	/
CCOC(=O)c1c(-c2ccc(C)cc2)csc1NC(=O)C1CC=CCC1C(=O)O (stereo not drawn)	.	.	.	.	42.8	.	74.2	.
CN(C)c1ccc(N2CN=C3SCC(=O)N3C2)cc1	.	.	.	.	59	.	.	.
O=C1/C(=C\c2ccco2)SC(=S)N1C1CCS(=O)(=O)C1 (stereo not drawn)	.	.	.	.	38	54	.	.
COC(=O)Nc1ccc(S(=O)(=O)N2CCCC(C(=O)N3CC(C)OC(C)C3)C2)cc1 (stereo not drawn)	.	.	.	.	.	.	/	/
Cc1[nH][nH]c(=O)c1C=Nc1ccc(C(F)(F)F)cc1	.	.	.	.	.	.	/	/
CC(C)(C)OC(=O)N1CCC(CNC(=O)c2ccc(F)cc2F)CC1	.	.	.	.	41	23	.	.
C#CCn1cc(C=C2C(=O)c3ccccc3C2=O)c2ccccc21	.	.	.	59.6	.	.	/	/
C=CCn1c(SCC(=O)O)nc2sc(CC)cc2c1=O	.	.	.	.	.	.	/	/
COc1ccc(OC)c(NC(=O)CSc2ccc(-c3ccco3)nn2)c1	.	.	.	.	44.6	.	.	.
CCOc1ccc(OCCCCN(C)C)cc1	.	.	.	.	49	.	.	.
Nc1c(C(=O)Nc2ccccc2F)sc2nc(-c3ccco3)ccc12	.	.	.	.	59.2	.	73.6	.	DNA FID DR=.
Cc1ccc(N2C(=O)/C(=C\c3ccco3)SC2=S)cc1	.	.	.	.	.	.	/	/
Cc1ccccc1OCC(=O)Nc1ccc(N2CCN(S(C)(=O)=O)CC2)cc1	.	.	/	.	.	.	/	/
Cc1ccc(-c2csc(NC(=O)c3ccc(Br)cc3)c2C(=O)O)cc1	.	.	.	.	41.6	.	68.7	.
O=C1C(=C2CCCCC2)SC(=S)N1Cc1ccco1	.	.	.	.	71.5	.	.	.
